In brackets after ≈: the same amount, converted by molar mass.
What was measured:
[1] = molecular target: Phosphatidylinositol 4,5-bisphosphate 3-kinase catalytic subunit beta isoform (Homo sapiens, UniProt P42338); experiment: Inhibition of human recombinant His6-tagged PI3K p110beta expressed in baculovirus using DiC8-PI(4,5)P2 as substrate after 20 mins by AlphaScreen assay
Method in brief: (§1)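 Values are the mean of at least two experiments. Experimental error was within 20% of the value.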

[2] = molecular target: Phosphatidylinositol 4,5-bisphosphate 3-kinase catalytic subunit alpha isoform (Homo sapiens, UniProt P42336); experiment: Inhibition of human recombinant His6-tagged PI3K p110alpha expressed in baculovirus using DiC8-PI(4,5)P2 as substrate after 20 mins by AlphaScreen assay; method in brief: as §1
Phosphatidylinositol 4,5-bisphosphate 3-kinase catalytic subunit alpha isoform, sequence (P42336 whole entry, canonical isoform): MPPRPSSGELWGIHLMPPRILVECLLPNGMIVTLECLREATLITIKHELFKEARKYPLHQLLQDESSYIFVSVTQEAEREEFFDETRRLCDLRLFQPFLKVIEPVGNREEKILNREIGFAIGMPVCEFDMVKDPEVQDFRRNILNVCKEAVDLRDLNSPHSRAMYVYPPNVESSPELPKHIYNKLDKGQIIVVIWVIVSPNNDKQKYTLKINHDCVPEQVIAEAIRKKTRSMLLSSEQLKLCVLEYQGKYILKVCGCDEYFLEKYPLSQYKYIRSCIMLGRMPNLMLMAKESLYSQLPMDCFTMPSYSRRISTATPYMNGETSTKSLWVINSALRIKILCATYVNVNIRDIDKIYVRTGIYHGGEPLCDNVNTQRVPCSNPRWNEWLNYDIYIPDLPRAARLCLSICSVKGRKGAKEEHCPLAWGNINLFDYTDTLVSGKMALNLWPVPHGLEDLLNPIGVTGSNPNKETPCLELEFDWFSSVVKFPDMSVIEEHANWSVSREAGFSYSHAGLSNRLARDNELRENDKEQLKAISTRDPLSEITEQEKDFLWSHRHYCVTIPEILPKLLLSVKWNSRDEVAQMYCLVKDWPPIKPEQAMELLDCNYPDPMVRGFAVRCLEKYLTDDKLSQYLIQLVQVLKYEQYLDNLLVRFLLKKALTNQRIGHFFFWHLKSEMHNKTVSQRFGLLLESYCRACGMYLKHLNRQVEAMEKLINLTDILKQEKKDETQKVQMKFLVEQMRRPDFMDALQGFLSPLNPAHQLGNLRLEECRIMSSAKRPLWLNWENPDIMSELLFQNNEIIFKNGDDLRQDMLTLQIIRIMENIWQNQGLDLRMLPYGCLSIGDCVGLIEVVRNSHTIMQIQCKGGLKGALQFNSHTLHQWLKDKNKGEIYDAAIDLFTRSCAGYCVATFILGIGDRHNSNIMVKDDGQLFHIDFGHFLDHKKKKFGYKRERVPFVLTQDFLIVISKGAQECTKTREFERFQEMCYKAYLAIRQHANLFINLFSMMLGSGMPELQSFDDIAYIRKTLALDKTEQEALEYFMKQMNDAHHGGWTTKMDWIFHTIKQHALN

[3] = Lipophilicity, log D of the compound by HPLC analysis at pH 7.4; format: physicochemical; conditions: buffer
Method in brief: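 LogD was determined experimentally at pH 7.4 by an HPLC method.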

[4] = molecular target: Phosphatidylinositol 4,5-bisphosphate 3-kinase catalytic subunit gamma isoform (Homo sapiens, UniProt P48736); experiment: Inhibition of PI3K p110gamma
Phosphatidylinositol 4,5-bisphosphate 3-kinase catalytic subunit gamma isoform, sequence (P48736 whole entry, canonical isoform): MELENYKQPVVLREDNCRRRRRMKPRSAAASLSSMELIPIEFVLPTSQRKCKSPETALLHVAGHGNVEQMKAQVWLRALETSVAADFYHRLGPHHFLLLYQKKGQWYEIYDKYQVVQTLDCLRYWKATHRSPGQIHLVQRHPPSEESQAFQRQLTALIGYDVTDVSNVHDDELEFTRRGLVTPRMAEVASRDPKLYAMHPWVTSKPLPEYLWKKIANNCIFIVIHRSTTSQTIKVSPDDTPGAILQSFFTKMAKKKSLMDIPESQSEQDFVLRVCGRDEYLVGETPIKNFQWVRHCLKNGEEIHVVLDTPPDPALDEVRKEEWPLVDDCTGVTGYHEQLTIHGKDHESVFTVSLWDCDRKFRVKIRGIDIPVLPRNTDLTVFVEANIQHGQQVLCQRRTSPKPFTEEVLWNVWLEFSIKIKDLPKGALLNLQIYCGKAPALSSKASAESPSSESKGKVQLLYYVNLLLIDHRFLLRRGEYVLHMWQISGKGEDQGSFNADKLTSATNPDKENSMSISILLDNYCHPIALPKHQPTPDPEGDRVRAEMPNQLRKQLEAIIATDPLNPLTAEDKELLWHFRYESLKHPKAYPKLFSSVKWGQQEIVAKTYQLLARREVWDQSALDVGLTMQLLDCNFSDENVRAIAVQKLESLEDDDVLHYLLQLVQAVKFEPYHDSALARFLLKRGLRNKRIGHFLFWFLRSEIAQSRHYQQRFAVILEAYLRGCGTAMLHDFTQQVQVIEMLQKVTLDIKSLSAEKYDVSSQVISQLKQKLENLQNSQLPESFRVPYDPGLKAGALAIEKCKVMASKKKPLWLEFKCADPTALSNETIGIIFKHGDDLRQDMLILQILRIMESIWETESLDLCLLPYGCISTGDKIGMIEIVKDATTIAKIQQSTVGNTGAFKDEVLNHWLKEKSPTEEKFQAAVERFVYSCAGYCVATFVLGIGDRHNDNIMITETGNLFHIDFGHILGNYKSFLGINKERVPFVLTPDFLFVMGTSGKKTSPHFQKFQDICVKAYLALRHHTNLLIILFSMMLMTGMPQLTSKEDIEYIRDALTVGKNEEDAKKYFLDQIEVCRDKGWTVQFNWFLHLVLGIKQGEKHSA

[5] = Half life in human liver microsomes after 30 mins; format: ADME, Microsome
Method in brief: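 Half-life was measured after a 30 min incubation with human liver microsomes at 0.5 mg/mL.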

[6] = molecular target: T1, Phosphatidylinositol 4,5-bisphosphate 3-kinase catalytic subunit delta isoform (Homo sapiens, UniProt O00329); experiment: Inhibition of PI3K p110delta
T1 sequence (O00329 whole entry): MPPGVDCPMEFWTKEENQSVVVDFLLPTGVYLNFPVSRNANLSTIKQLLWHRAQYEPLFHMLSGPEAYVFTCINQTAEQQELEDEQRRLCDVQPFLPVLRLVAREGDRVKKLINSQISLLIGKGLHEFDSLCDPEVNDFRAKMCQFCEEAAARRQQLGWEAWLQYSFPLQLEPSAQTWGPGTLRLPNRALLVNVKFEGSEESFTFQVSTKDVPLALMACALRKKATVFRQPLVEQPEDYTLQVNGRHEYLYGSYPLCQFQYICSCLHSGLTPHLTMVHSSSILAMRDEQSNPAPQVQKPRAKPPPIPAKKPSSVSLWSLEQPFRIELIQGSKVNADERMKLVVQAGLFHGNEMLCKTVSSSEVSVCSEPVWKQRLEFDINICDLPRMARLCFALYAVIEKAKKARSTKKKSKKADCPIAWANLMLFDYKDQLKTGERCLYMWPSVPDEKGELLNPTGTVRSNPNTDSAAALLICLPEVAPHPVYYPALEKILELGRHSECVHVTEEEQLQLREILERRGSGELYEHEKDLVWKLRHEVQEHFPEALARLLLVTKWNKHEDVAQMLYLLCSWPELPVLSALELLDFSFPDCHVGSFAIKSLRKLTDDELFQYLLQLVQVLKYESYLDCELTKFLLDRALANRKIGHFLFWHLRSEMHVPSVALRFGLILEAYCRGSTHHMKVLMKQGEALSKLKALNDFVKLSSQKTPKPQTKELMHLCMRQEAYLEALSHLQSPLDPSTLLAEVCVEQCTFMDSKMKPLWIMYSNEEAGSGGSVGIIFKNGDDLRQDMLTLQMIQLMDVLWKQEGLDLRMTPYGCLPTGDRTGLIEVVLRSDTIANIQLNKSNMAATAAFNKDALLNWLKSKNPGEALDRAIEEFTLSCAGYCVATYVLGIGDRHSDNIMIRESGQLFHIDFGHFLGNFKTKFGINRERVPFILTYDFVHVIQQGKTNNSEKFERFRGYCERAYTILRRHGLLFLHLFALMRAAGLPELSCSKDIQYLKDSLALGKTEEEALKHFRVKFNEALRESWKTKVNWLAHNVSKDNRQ

[7] = Solubility of the compound in DMSO/HBSS at pH 7.4; format: physicochemical
Method in brief: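 Solubility was measured from DMSO into HBSS at pH 7.4.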

[8] = test system: Liver microsomes; experiment: Drug metabolism in human liver microsomes assessed as reactive glutathione adduct formation ratio after 30 mins relative to clozapine; format: ADME, Microsome; conditions: 0.5 h
Method in brief: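 Human liver microsomes at 1 mg/mL were incubated for 30 min in the presence of glutathione. The read-out was the ratio of reactive metabolite formation.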

Phosphatidylinositol 4,5-bisphosphate 3-kinase catalytic subunit beta isoform, sequence (P42338 whole entry, canonical isoform): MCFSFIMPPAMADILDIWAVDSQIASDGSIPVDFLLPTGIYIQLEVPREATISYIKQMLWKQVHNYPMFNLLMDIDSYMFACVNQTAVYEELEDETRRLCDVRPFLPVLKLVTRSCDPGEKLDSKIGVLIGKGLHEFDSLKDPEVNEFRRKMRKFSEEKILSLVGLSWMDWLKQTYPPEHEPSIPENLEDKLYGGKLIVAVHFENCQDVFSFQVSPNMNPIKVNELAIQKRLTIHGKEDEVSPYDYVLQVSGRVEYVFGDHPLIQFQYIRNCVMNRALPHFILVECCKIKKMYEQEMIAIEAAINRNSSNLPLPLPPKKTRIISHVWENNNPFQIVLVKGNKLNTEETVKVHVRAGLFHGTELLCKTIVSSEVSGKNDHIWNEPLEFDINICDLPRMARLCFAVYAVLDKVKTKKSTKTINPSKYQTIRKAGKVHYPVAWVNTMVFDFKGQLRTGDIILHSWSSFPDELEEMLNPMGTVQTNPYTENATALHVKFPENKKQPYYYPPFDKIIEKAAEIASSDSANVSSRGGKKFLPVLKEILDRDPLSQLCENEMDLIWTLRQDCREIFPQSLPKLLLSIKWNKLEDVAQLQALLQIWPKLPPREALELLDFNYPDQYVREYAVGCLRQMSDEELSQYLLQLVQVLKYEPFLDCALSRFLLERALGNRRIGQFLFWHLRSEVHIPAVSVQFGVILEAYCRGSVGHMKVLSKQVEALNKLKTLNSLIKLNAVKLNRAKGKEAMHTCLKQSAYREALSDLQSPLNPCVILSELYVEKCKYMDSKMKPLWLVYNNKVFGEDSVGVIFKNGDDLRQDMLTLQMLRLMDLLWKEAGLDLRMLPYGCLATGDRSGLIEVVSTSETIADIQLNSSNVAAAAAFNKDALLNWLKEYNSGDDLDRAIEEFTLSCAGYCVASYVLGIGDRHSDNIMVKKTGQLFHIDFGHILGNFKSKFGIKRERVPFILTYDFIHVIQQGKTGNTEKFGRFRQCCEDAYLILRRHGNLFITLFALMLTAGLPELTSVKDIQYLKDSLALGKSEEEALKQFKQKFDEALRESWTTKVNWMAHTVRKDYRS

| SMILES | IC50 [1] | IC50 [2] | further results |
| --- | --- | --- | --- |
| COC(=O)c1cc(NCc2ccccc2)nc(N2CCOCC2)c1 | 32 µM | 240 µM |  |
| N#Cc1nc(NCc2ccccc2)cc(N2CCOCC2)n1 | 1.6 µM | 41.4 µM |  |
| C[C@@H](Nc1cc(N2CCOCC2)nc(=O)[nH]1)c1cccc2ccccc12 | 36 µM | 146 µM |  |
| CNC(=O)c1cc(N2CCOCC2)nc(NCc2ccccc2)n1 | 23 µM |  |  |
| O=c1cc(N2CCOCC2)nc(NCc2ccccc2Cl)[nH]1 | 0.57 µM | 4.88 µM |  |
| O=c1cc(N2CCOCC2)nc(NCc2cc(Cl)ccc2Cl)[nH]1 | 1.4 µM | 4.52 µM |  |
| C[C@H](Nc1cc(N2CCOCC2)nc(=O)[nH]1)c1cccc2ccccc12 | 10 µM | 52.8 µM |  |
| NC(=O)c1cc(N2CCOCC2)nc(NCc2ccccc2)n1 | 2.5 µM |  |  |
| O=c1cc(N2CCOCC2)nc(NCc2cccc3ccccc23)[nH]1 | 0.093 µM | 4.3 µM | IC50 [4]: 18.5 µM; half-life [5]: 41 min; IC50 [6]: 0.14 µM; solubility [7]: 4.5 µM (≈ 1.51 µg/mL); logD [3]: 2.4; Ratio [8]: 0.21 |
| O=c1nc(N2CCOCC2)cc(NCc2cccc3ccccc23)[nH]1 | 2.6 µM | > 83.3 µM | half-life [5]: > 115 min; solubility [7]: > 100 µM; logD [3]: 1.5; Ratio [8]: 0 |

Second part, led by results:

| IC50 [1] | IC50 [2] | SMILES | further results |
| --- | --- | --- | --- |
| 0.084 µM | 3 µM | O=c1cc(N2CCOCC2)nc(NCc2cccc(Cl)c2Cl)[nH]1 |  |
| 43 µM | 119 µM | OCc1cc(NCc2ccccc2)nc(N2CCOCC2)c1 |  |
| 1.5 µM | 100 µM | O=c1nc(N2CCOCC2)cc(NCc2cccc(Cl)c2Cl)[nH]1 |  |
| 1.5 µM | 3.38 µM | O=c1cc(N2CCOCC2)nc(NCc2c(Cl)cccc2Cl)[nH]1 |  |
|  | 5.7 µM | Cc1cc(C(C)Nc2ccccc2)c2nc(N3CCOCC3)cc(=O)n2c1 (stereo not given) | logD [3]: 3.6 |
| 29 µM | > 83.3 µM | O=c1nc(N2CCOCC2)cc(NCc2ccccc2)[nH]1 | logD [3]: 0.5 |
| 87 µM | > 83.3 µM | NCc1nc(NCc2ccccc2)cc(N2CCOCC2)n1 |  |
| 110 µM | > 83.3 µM | Nc1nc(NCc2ccccc2)cc(N2CCOCC2)n1 |  |
| 0.47 µM | 7.9 µM | O=c1cc(N2CCOCC2)nc(NCc2cccc(Cl)c2)[nH]1 |  |
| 63 µM | 283 µM | O=c1cc(NCc2ccccc2)nc(N2CCOCC2)[nH]1 | logD [3]: 1.1 |
| 130 µM |  | Cc1cc(N2CCOCC2)nc(NCc2ccccc2)n1 |  |
| 1.9 µM | 12.2 µM | O=c1cc(N2CCOCC2)nc(NCc2ccccc2)[nH]1 | logD [3]: 1.2 |
| 36 µM | > 83.3 µM | c1ccc(CNc2cc(N3CCOCC3)ncn2)cc1 |  |
| 34 µM | 142 µM | O=c1cc(NCc2ccccc2)[nH]c(N2CCOCC2)c1 | logD [3]: 1.8 |
| 25 µM |  | CN(C)C(=O)c1cc(N2CCOCC2)nc(NCc2ccccc2)n1 |  |
